UPR XBP1 act = adaptive UPR (XBP1) activation; activation, % at 20 µM; AID 463104; 330,000 compounds, 0.33% hits; CHO-XBP1 luciferase reporter, IRE1-XBP1 UPR activation, luminescence; percent of tunicamycin response, DMSO as zero;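 active means versus positive control, 20 µM dose yields 30% or more activation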;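 further: 100% = tunicamycin at 10 µg/mL and 0% = DMSO only wells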
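Material – CHO cell line with stable XBP1 luciferase reporter · Buffer or medium – F12 plus 10% FBS · Compound – single point, 20 µM final compound, 1% DMSO · Schedule – 16-18 h cell attachment at 37 °C, then 6 h compound exposure · Signal – Steady-Glo luminescence read · Benchmarks – high control tunicamycin 10 µg/mL final, low control DMSO vehicle only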
NR3A LBD binder = modulates the human NR3A ligand-binding domain; 340,000 compounds, 2.5% hits; NR3A LBD differential scanning fluorimetry, Tm shift; 0% = protein alone, 100% = glycine-bound protein; Tm shift relative to glycine control, % at 25 µM;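 active means melting temperature shift of at least 10% of the positive control shift, at one fixed dose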
UPR CHOP act = activators of apoptotic arm of unfolded protein response (CHOP); CHO-CHOP luciferase reporter, UPR activation, luminescence; percent of tunicamycin response over DMSO baseline; activation, % at 10 µM; 330,000 compounds, 0.34% hits;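 active means at 10 µM dose, activation of 40% or more, normalized to positive control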;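 further: 100% = tunicamycin at 10 µg/mL and 0% = DMSO alone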
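System: CHO CHOP reporter cells. Amount: 500 cells per well. Buffer or medium: F12 medium, 10% FBS. Compound dosing: one dose, 10 µM in 0.5% DMSO. Incubation: 6 h compound exposure at 37 °C after overnight seeding. Technique: Steady-Glo luciferase luminescence. Benchmarks: tunicamycin and DMSO controls.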
MPTP inh = inhibitors of mitochondrial permeability transition pore | 360,000 compounds, 1.4% hits | isolated mouse mitochondria, Ca2+ swelling absorbance, 30 min | inhibition, % at 10 µM;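 active means inhibition of 50% or more, scaled per plate between neutral and stimulator controls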;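 further: 0% = DMSO wells given calcium and 100% = 1 mM EGTA wells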
aDG glyco act = alpha-DG glycosylation activation. Pro5-aDG cells, alpha-DG glycosylation AlphaScreen (IIH6); 0% Pro5, 100% B10-LARGE cell signal. activation, % at 10 µM. 360,000 compounds, 0.22% hits. AID 624168;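 active means activation of at least 8% versus controls, or a plate z-score of at least 8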;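 further: Pro5 are CHO cells carrying HIG-tagged alpha-DG that lacks glycosylation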
CHOP inhibitor = blocks CHOP induction under ER stress | inhibition, % at 10 µM | 220,000 compounds, 3.8% hits | AID 2732 | CHO-K1 CHOP-promoter luciferase, tunicamycin-induced, 15-18 h;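 active means compounds that reduced the stress-induced luciferase reporter signal by more than about 70% of percent inhibition, limit read from the data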;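 further: 0% = tunicamycin plus vehicle and 100% = wells without tunicamycin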
Numbers without * were called inactive; . = no result shown. Shown are actives, neighbours in structure and some others; about 5.6% of the full set was active somewhere.

SMILES	UPR XBP1 act	NR3A LBD binder	UPR CHOP act	MPTP inh	aDG glyco act	CHOP inhibitor
COc1ccc(CCNS(=O)(=O)c2cccc(S(=O)(=O)N3CCCC3)c2)cc1OC	.	14*	.	2	0	2
Cc1ccc(NC(=O)CCOc2ccccc2C)cc1F	-2	-6	0	1	1	71*
CCCn1c(=O)c(C(=O)NCC2CCCO2)c(O)c2ccccc21 (stereo not given)	4	0	2	0	0	-3
Clc1ccc(-n2ncc3c(N4CCCC4)ncnc32)cc1	-5	-2	-8	-3	0	78*
Cc1ccc(C2(C)NC(=O)N(CC(=O)c3ccc4c(c3)OCCO4)C2=O)cc1 (stereo not given)	-1	-2	-1	0	0	.
CC1CN(C(=O)C2(C)CC2(Br)Br)CC(C)O1 (stereo not given)	-2	5	1	16	0	4
COc1ccc(NC(=O)Nc2ccc(CC(=O)O)cc2)cc1	0	-2	0	1	-1	4
CC(=O)/C=C\c1cn(-c2ncc(C(F)(F)F)cc2Cl)c2ccccc12	0	14*	2	6	0	-8
CC(/C=C1\SC(=S)N(NC(=O)c2ccncc2)C1=O)=C\c1ccccc1	-5	20*	-2	3	0	7
CC(C)(C)N1CCC1CN (stereo not given)	-1	2	-1	0	0	-4
O=C(OCCN1C(=O)c2cccc3c(N4CCOCC4)ccc(c23)C1=O)c1ccc(Cl)cc1Cl	.	11*	.	0	1	-39
CC(=O)c1ccc(NC(=O)N[C@@H](CC(C)C)C(=O)O)cc1	-4	3	0	-2	0	72*
O=C(CCCCCNC(=O)c1ccccc1Br)N=Nc1c(O)[nH]c2ccccc12	-4	3	0	0	0	-10
Brc1ccc(N=Nc2ccc3ccccc3n2)cc1	-11	2	-10	1	0	91*
CCOC(=O)c1cc2c(ccn2C)n1Cc1ccccc1Cl	4	3	2	1	0	2
Clc1cccc(NCc2nnc(SCc3ccccc3)o2)c1	2	-16	-1	1	0	71*
COc1ccc(C(c2sc3nc(C)nn3c2O)N2CCC(C(N)=O)CC2)cc1OC (stereo not given)	-5	-1	-4	-2	0	-8
CC(=O)Nc1ccc(-c2csc(Nc3cc(C)ccn3)n2)cc1	7	25*	4	0	0	9
Nc1nn2cc(-c3ccc(Br)cc3)nc2c2ccccc12	10	27*	7	0	0	51
O=C(NCc1ccncc1)Nc1ccc(Cc2ccc(NC(=O)NCc3ccncc3)cc2)cc1	.	.	.	-1	0	.
S=C(Nc1ccc(Cl)c(Cl)c1)N1CCN(c2ccccn2)CC1	-2	11*	0	1	0	.
CC(C)c1c(C(=O)N/N=C/c2ccc(C(F)(F)F)cc2)nnn1-c1nonc1N	-1	28*	2	1	1	.
Cc1cc(C(=O)CSc2nnc(-c3ccc(F)cc3)o2)c(C)n1CC1CCCO1 (stereo not given)	-6	-1	0	-5	0	93*
O=C(Nc1ccccc1C(=O)N/N=C/c1ccncc1)c1ccccc1	2	2	2	2	0	-7
O=C(CCCCn1c(=O)c2ccccc2n(Cc2ccccc2F)c1=O)NC1CCN(Cc2ccccc2)CC1	-2	-2	-2	0	1	79*
COc1cccc(-c2cc(C(=O)N3CCCc4ccccc43)no2)c1	2	-3	4	-1	0	73*
CC(C)(C)n1nnnc1C(c1ccccc1)N1CCN(c2ccccn2)CC1 (stereo not given)	.	.	.	-3	0	.
CCCCNc1nc(N)nc(-c2cc(Cl)ccc2O)n1	-5	18*	2	7	0	77*
CSc1nc(N)nc(SCC(=O)C(C)(C)C)c1C#N	1	-34	2	4	0	6
COc1ccc(C(=O)N/C(=C\c2cn(S(=O)(=O)N(C)C)c3ccccc23)C(=O)N2CCCC2)cc1	.	.	.	0	0	.

High-throughput results deposited in PubChem BioAssay by several laboratories.
